Results published in ChEMBL document CHEMBL3853334, “Brain penetrant liver X receptor (LXR) modulators based on a 2,4,5,6-tetrahydropyrrolo[3,4-c]pyrazole core” (Bioorg Med Chem Lett, 2016).

Experiments:
[1] = Half life in human liver microsomes; assay type: ADME
[2] = Half life in rat liver microsomes; assay type: ADME
Cytochrome P450 3A4 = Cytochrome P450 3A4 (Homo sapiens, UniProt P08684); assay: Inhibition of CYP3A4 (unknown origin)
Cytochrome P450 2D6 = Cytochrome P450 2D6 (Homo sapiens, UniProt P10635); assay: Inhibition of CYP2D6 (unknown origin)
Cytochrome P450 2C9 = Cytochrome P450 2C9 (Homo sapiens, UniProt P11712); assay: Inhibition of CYP2C9 (unknown origin)
[3] = Half life in mouse liver microsomes; assay type: ADME
[4] = Plasma concentration in wild type C57BL mouse at 3 mg/kg, po measured after 4 hrs; assay type: ADME, organism-based
How it was run: (§1)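 Wild-type C57BL mice, single oral dose of 1 or 3 mg/kg. Plasma and brain drug levels were measured 4 h post-dose, and brain ABCA1 mRNA induction was compared with vehicle control.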

[5] = Drug uptake in wild type C57BL mouse brain at 3 mg/kg, po measured after 4 hrs; assay type: ADME, organism-based; details: read-out: Drug uptake; how it was run: as §1
[6] = Plasma concentration in Sprague-Dawley rat at 5 mg/kg, po measured after 4 hrs; assay type: ADME, organism-based
How it was run: (§2)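 Male Sprague–Dawley rats, single oral dose of 5 mg/kg. Plasma and brain drug levels, plus brain ABCA1 mRNA, were measured 4 h after dosing.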

[7] = Drug uptake in Sprague-Dawley rat brain at 5 mg/kg, po measured after 4 hrs; assay type: ADME, organism-based; details: read-out: Drug uptake; how it was run: as §2
[8] = Plasma concentration in Sprague-Dawley rat at 10 mg/kg qd administered via oral gavage for 5 days measured 4 hrs post last dose; assay type: ADME, organism-based
How it was run: (§3)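 Sprague–Dawley rats, oral dosing once daily for 5 days at 1, 3 or 10 mg/kg/day, with a reference LXR agonist at 30 mg/kg in the same study. Drug levels were measured in plasma and brain. Brain ABCA1 mRNA was also measured, along with Aβ1–40 and Aβ1–42 in cerebrum and CSF.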

[9] = Plasma concentration in Sprague-Dawley rat at 3 mg/kg qd administered via oral gavage for 5 days measured 4 hrs post last dose; assay type: ADME, organism-based; how it was run: as §3
[10] = Plasma concentration in Sprague-Dawley rat at 1 mg/kg qd administered via oral gavage for 5 days measured 4 hrs post last dose; assay type: ADME, organism-based; how it was run: as §3
[11] = Drug uptake in Sprague-Dawley rat brain at 10 mg/kg qd administered via oral gavage for 5 days measured 4 hrs post last dose; assay type: ADME, organism-based; details: read-out: Drug uptake; how it was run: as §3
[12] = Drug uptake in Sprague-Dawley rat brain at 3 mg/kg qd administered via oral gavage for 5 days measured 4 hrs post last dose; assay type: ADME, organism-based; details: read-out: Drug uptake; how it was run: as §3
[13] = Drug uptake in Sprague-Dawley rat brain at 1 mg/kg qd administered via oral gavage for 5 days measured 4 hrs post last dose; assay type: ADME, organism-based; details: read-out: Drug uptake; how it was run: as §3
[14] = Plasma concentration in wild type C57BL mouse at 1 mg/kg, po measured after 4 hrs; assay type: ADME, organism-based; how it was run: as §1
[15] = Drug uptake in wild type C57BL mouse brain at 1 mg/kg, po measured after 4 hrs; assay type: ADME, organism-based; details: read-out: Drug uptake; how it was run: as §1
[16] = Plasma concentration in wild type C57BL mouse at 30 mg/kg, po measured after 4 hrs; assay type: ADME, organism-based
[17] = Drug uptake in wild type C57BL mouse brain at 30 mg/kg, po measured after 4 hrs; assay type: ADME, organism-based; details: read-out: Drug uptake
[18] = Plasma concentration in Sprague-Dawley rat at 30 mg/kg qd administered via oral gavage for 5 days measured 4 hrs post last dose; assay type: ADME, organism-based; how it was run: as §3
[19] = Drug uptake in Sprague-Dawley rat brain at 30 mg/kg qd administered via oral gavage for 5 days measured 4 hrs post last dose; assay type: ADME, organism-based; details: read-out: Drug uptake; how it was run: as §3
Rattus norvegicus = assay: Induction of ABCA1 mRNA expression in Sprague-Dawley rat brain at 30 mg/kg qd administered via oral gavage for 5 days measured 4 hrs post last dose relative to control; assay type: functional

Sequence of Cytochrome P450 2D6 (P10635 whole entry): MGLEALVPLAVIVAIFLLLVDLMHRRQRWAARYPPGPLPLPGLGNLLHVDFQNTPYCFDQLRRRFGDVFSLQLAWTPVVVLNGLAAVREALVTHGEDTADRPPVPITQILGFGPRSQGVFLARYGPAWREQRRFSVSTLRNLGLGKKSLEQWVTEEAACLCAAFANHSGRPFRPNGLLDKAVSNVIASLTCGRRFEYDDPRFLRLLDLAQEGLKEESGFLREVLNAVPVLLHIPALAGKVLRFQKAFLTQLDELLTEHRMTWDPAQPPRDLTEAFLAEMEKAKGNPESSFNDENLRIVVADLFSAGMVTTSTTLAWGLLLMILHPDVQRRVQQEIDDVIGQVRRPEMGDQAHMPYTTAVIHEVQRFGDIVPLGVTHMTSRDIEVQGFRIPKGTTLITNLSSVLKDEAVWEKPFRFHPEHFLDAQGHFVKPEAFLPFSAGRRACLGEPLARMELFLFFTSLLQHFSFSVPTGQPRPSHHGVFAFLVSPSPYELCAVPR
Sequence of Cytochrome P450 3A4 (P08684 whole entry): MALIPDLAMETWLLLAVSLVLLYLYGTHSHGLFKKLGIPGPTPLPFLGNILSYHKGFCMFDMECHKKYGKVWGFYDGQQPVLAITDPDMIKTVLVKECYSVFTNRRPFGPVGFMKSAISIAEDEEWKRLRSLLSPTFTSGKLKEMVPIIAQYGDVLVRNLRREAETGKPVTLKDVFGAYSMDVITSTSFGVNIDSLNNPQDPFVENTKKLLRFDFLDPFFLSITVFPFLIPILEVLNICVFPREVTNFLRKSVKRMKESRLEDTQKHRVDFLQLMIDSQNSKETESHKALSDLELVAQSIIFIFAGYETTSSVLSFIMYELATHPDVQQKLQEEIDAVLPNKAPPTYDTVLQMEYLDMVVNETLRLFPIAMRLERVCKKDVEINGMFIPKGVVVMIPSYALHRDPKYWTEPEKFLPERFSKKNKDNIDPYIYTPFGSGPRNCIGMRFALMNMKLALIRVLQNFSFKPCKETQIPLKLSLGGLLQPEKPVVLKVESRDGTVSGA
Sequence of Cytochrome P450 2C9 (P11712 whole entry): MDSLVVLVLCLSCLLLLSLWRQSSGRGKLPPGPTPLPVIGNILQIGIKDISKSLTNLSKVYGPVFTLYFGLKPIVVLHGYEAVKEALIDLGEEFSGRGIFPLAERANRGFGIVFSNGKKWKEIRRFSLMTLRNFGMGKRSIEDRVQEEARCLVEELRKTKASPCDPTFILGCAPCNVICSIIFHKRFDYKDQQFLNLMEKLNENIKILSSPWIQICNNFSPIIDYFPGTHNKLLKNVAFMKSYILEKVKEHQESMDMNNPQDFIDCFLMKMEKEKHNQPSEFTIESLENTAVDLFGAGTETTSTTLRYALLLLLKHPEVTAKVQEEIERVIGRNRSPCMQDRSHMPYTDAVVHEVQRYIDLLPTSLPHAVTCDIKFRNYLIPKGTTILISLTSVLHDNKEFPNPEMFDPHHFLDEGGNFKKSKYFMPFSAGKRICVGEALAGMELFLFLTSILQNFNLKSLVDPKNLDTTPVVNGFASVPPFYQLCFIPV

SMILES: CC(C)[C@@H]1CN(c2ccc(CO)c(S(C)(=O)=O)c2)CCN1c1ncc(CO)c(C(F)(F)F)n1
- half-life [1]: 0.717 h
- half-life [2]: 1.15 h

SMILES: COc1ncnc(N2Cc3cn(-c4cccc(S(C)(=O)=O)c4)nc3[C@H]2C(C)C)c1F
- IC50 (Cytochrome P450 3A4): 2.5 µM
- IC50 (Cytochrome P450 2D6): 27 µM
- IC50 (Cytochrome P450 2C9): 1.44 µM
- half-life [1]: > 1 h
- half-life [2]: > 1 h

SMILES: COc1cc(N2Cc3cn(-c4cccc(S(C)(=O)=O)c4)nc3[C@H]2C(C)C)ccn1
- IC50 (Cytochrome P450 3A4): > 30 µM
- IC50 (Cytochrome P450 2D6): > 30 µM
- IC50 (Cytochrome P450 2C9): 5.63 µM
- half-life [1]: > 1 h
- half-life [3]: > 1 h
- half-life [2]: > 1 h

SMILES: COc1cc(N2Cc3cn(-c4cccc(S(C)(=O)=O)c4)nc3[C@H]2C(C)C)nc(C)n1
- IC50 (Cytochrome P450 3A4): 12.9 µM
- IC50 (Cytochrome P450 2D6): 5.37 µM
- IC50 (Cytochrome P450 2C9): 6.62 µM
- half-life [1]: > 1 h

SMILES: CC(C)[C@@H]1c2nn(-c3cccc(S(C)(=O)=O)c3)cc2CN1c1ncc(CO)c(C(F)(F)F)n1
- IC50 (Cytochrome P450 3A4): 3.05 µM
- IC50 (Cytochrome P450 2C9): 0.373 µM
- half-life [1]: > 1 h
- half-life [2]: 3.12 h

SMILES: CC(C)[C@@H]1c2nn(-c3cccc(S(C)(=O)=O)c3)cc2CN1c1ccnc(C(F)(F)F)n1
- IC50 (Cytochrome P450 3A4): 12.8 µM
- IC50 (Cytochrome P450 2D6): 20.9 µM
- IC50 (Cytochrome P450 2C9): 1.87 µM
- half-life [1]: > 1 h
- half-life [3]: > 1 h
- half-life [2]: > 1 h
- concentration at 4 h [4]: 2890 nM
- concentration at 4 h [5]: 3150 nM
- concentration at 4 h [6]: 1740 nM
- concentration at 4 h [7]: 2060 nM

SMILES: COc1cc(N2Cc3cn(-c4cccc(S(C)(=O)=O)c4)nc3[C@H]2C(C)(C)C)ccn1
- IC50 (Cytochrome P450 3A4): > 30 µM
- IC50 (Cytochrome P450 2D6): 7.8 µM
- IC50 (Cytochrome P450 2C9): 8.3 µM
- half-life [1]: > 1 h
- half-life [3]: 1.1 h
- half-life [2]: > 1 h
- concentration at 4 h [4]: 1080 nM
- concentration at 4 h [5]: 1020 nM
- concentration at 4 h [6]: 1220 nM
- concentration at 4 h [7]: 2280 nM
- concentration at 4 h [8]: 1570 nM
- concentration at 4 h [9]: 463 nM
- concentration at 4 h [10]: 187 nM
- concentration at 4 h [11]: 5040 nM
- concentration at 4 h [12]: 1560 nM
- concentration at 4 h [13]: 641 nM

SMILES: COc1nc(C)cc(N2Cc3cn(-c4cccc(S(C)(=O)=O)c4)nc3[C@H]2C(C)C)n1
- IC50 (Cytochrome P450 2D6): 24.2 µM
- IC50 (Cytochrome P450 2C9): 5.75 µM
- half-life [1]: > 1 h
- half-life [3]: > 1 h
- half-life [2]: > 1 h
- concentration at 4 h [14]: 2 nM

SMILES: CC(C)[C@@H]1c2nn(-c3cccc(S(C)(=O)=O)c3)cc2CN1c1nccc(C(F)(F)F)n1
- IC50 (Cytochrome P450 3A4): > 30 µM
- IC50 (Cytochrome P450 2D6): 25.7 µM
- IC50 (Cytochrome P450 2C9): 2.11 µM
- half-life [1]: > 1 h
- half-life [3]: > 1 h
- half-life [2]: > 1 h

SMILES: CC(C)[C@@H]1c2nn(-c3cccc(S(C)(=O)=O)c3)cc2CN1c1cc(C(F)(F)F)ncn1
- IC50 (Cytochrome P450 3A4): > 30 µM
- IC50 (Cytochrome P450 2D6): > 30 µM
- IC50 (Cytochrome P450 2C9): 5.21 µM
- half-life [1]: > 1 h
- half-life [3]: 0.833 h
- half-life [2]: > 1 h

SMILES: COc1ncc(F)c(N2Cc3cn(-c4cccc(S(C)(=O)=O)c4)nc3[C@H]2C(C)C)n1
- IC50 (Cytochrome P450 3A4): 15.4 µM
- IC50 (Cytochrome P450 2D6): 12.7 µM
- IC50 (Cytochrome P450 2C9): 0.858 µM
- half-life [1]: > 1 h
- half-life [2]: > 1 h
- concentration at 4 h [14]: 50 nM

SMILES: COc1cc(N2Cc3cn(-c4cccc(S(C)(=O)=O)c4)nc3[C@H]2C(C)C)cc(C)n1
- IC50 (Cytochrome P450 3A4): > 30 µM
- IC50 (Cytochrome P450 2D6): 25.7 µM
- IC50 (Cytochrome P450 2C9): 3.81 µM
- half-life [3]: > 0.367 h

SMILES: CC(C)[C@@H]1c2nn(-c3ccc(CO)c(S(C)(=O)=O)c3)cc2CN1c1ncc(CO)c(C(F)(F)F)n1
- IC50 (Cytochrome P450 3A4): 7.7 µM
- IC50 (Cytochrome P450 2D6): 7.75 µM
- IC50 (Cytochrome P450 2C9): 0.493 µM
- half-life [1]: > 1 h
- half-life [2]: > 1 h

SMILES: Cc1nc(N2Cc3cn(-c4cccc(S(C)(=O)=O)c4)nc3[C@H]2C(C)C)cc(C(F)(F)F)n1
- IC50 (Cytochrome P450 3A4): 21.1 µM
- IC50 (Cytochrome P450 2D6): 15.8 µM
- IC50 (Cytochrome P450 2C9): 5.04 µM
- half-life [1]: > 1 h
- half-life [3]: > 1 h
- half-life [2]: > 1 h
- concentration at 4 h [14]: 143 nM
- concentration at 4 h [15]: 212 nM
- concentration at 4 h [6]: 423 nM
- concentration at 4 h [7]: 825 nM

SMILES: O=S(=O)(c1ccccc1)N(CC(F)(F)F)c1ccc(C(O)(C(F)(F)F)C(F)(F)F)cc1 [T091317]
- concentration at 4 h [16]: 3770 nM
- concentration at 4 h [17]: 8050 nM
- concentration at 4 h [18]: 2800 nM
- concentration at 4 h [19]: 5360 nM
- fold change (FC) (Rattus norvegicus): 5
